The values that follow come from ChEMBL document CHEMBL3864187, “Discovery and Characterization of a Peptoid with Antifungal Activity against Cryptococcus neoformans” (ACS Med Chem Lett, 2016).

Data set [1] in a line: Antifungal activity against Cryptococcus neoformans serotype A H99S assessed as inhibition of colony growth measured after 72 hrs by PrestoBlue staining based broth dilution method. It is filed as functional. To be noted: for MIC: Cryptococcus neoformans var. grubii H99S. An outline of the steps: (§1)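 Standard broth dilution of the synthesized, HPLC-purified peptoid against C. neoformans in a triplicate-sample format with 72 h incubation; MIC is the lowest concentration that inhibits growth.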
Background: In broth dilution the organism is exposed to a series of concentrations in liquid medium.

Data set [2] in a line: Selectivity index, ratio of HC10 for human erythrocytes to MIC for Cryptococcus neoformans serotype A H99S. Put shortly: (§2)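 Mammalian toxicity tested at 800 to 3.1 μg/mL. IC50 (50% growth inhibition) was measured in NIH/3T3, HepG2 and HPL1A cells, and HC10 (10% lysis) in human erythrocytes. Each value was divided by the broth-dilution MIC against H99S.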
Data set [3] is described as follows: Antifungal activity against Cryptococcus neoformans serotype D ATCC 24067 after 72 hrs by PrestoBlue staining based broth dilution method. Format: functional, Cryptococcus deneoformans. An outline of the steps: as §1
Data set [4] in a line: Selectivity index, ratio of IC50 for human HepG2 cells to MIC for Cryptococcus neoformans serotype A H99S. An outline of the steps:
as §2

Data set [5] is described as follows: Antifungal activity against Cryptococcus neoformans serotype D clinical isolate AD 12-27 after 72 hrs by PrestoBlue staining based broth dilution method. Format: functional, Cryptococcus deneoformans. An outline of the steps:
(§3)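 Standard broth dilution MIC assay run in triplicate samples with 72 h incubation. The MIC is the lowest concentration inhibiting growth. An IC50 (50% inhibitory concentration) is also derived from the same assay.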

Data set [6] relates to Cryptococcus neoformans. The data set is described as follows: Antifungal activity against Cryptococcus neoformans serotype A clinical isolate B24 after 72 hrs by PrestoBlue staining based broth dilution method. It is filed as functional. To be noted: isolate B24, 72 h. An outline of the steps: as §3
The nature of data set [7]: Cytotoxicity against human HPL1A cells measured after 48 hrs by MTT assay. Format: toxicity, cell-based. An outline of the steps: (§4)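 Cells were exposed to peptoid across 800 to 3.1 μg/mL. IC50 is defined as the concentration giving 50% growth inhibition. Cytotoxicity was also scored at 6.3 μg/mL within this range.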
In general terms: Tetrazolium dyes change colour on reduction, which living cells bring about.

Data set [8] can be described thus: Cytotoxicity against human HepG2 cells at 6.3 ug/ml measured after 48 hrs by MTT assay. Format: toxicity, cell-based. To be noted: hepg2, 48 h. Put shortly: as §4
Data set [9] is described as follows: Hemolytic activity against human erythrocytes at 6.3 ug/ml measured after 1 hr by spectrophotometric method. It is filed as cell-based. To be noted: erythrocyte. Put shortly: (§5)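 Human erythrocytes were exposed to peptoid across 800 to 3.1 μg/mL. HC10 is defined as the concentration lysing 10% of erythrocytes. Lysis was also scored at 6.3 μg/mL.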
Data set [10] has as its system Cryptococcus neoformans. The data set is described as follows: Fungicidal activity against Cryptococcus neoformans serotype A H99S at =>6.3 ug/mL measured after 72 hrs by broth dilution method. It is filed as functional. To be noted: Cryptococcus neoformans var. grubii H99S. An outline of the steps: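 Broth MIC assay over a range of peptoid concentrations with 72 h incubation. Triplicate wells are pooled, washed with PBS to remove drug and spotted onto YPD agar. Fungicidal activity means no colony regrowth; recovery of colonies means fungistatic only.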

A short description of data set [11]: Cytotoxicity against human erythrocytes assessed as hemolysis measured after 1 hr by spectrophotometric method. It is filed as toxicity, cell-based. To be noted: erythrocyte. Put shortly: as §5
Data set [12] in a line: Cytotoxicity against human HPL1A cells at 6.3 ug/ml measured after 48 hrs by MTT assay. Format: toxicity, cell-based. An outline of the steps: as §4
Data set [13] is described as follows: Selectivity index, ratio of IC50 for mouse NIH/3T3 cells to MIC for Cryptococcus neoformans serotype A H99S. Put shortly: as §2
Data set [14] deals with Cryptococcus neoformans. The data set can be described thus: Antifungal activity against Cryptococcus neoformans serotype A clinical isolate B18 after 72 hrs by PrestoBlue staining based broth dilution method. Format: functional. The note with it: isolate B18, 72 h. An outline of the steps:
as §3

Data set [15] can be described thus: Cytotoxicity against human HepG2 cells measured after 48 hrs by MTT assay. Format: toxicity, cell-based. Put shortly: as §4
The species named for data set [16] is Mus musculus. The data set can be described thus: Cytotoxicity against mouse NIH/3T3 cells at 6.3 ug/ml measured after 48 hrs by MTT assay. Format: toxicity, cell-based. The note with it: nih3t3, 48 h. An outline of the steps:
as §4

The nature of data set [17]: Cytotoxicity against mouse NIH/3T3 cells measured after 48 hrs by MTT assay. It is filed as toxicity, NIH3T3. An outline of the steps:
as §4

Data set [18] can be described thus: Selectivity index, ratio of IC50 for human HPL1A cells to MIC for Cryptococcus neoformans serotype A H99S. An outline of the steps:
as §2

A short description of data set [19]: Metabolic stability in human serum assessed as compound degradation at 0.1 mg/mL measured after 48 hrs by RP-HPLC analysis. It is filed as ADME.
The nature of data set [20]: Antifungal activity against Cryptococcus neoformans serotype D clinical isolate AD 12-30 after 72 hrs by PrestoBlue staining based broth dilution method. Format: functional, Cryptococcus deneoformans. Put shortly:
as §3

Values after ≈ are worked out from the molar mass of the structure shown. Active and inactive are the calls of the source. Where a SMILES comes first, the peptide text is derived from it. [ ]: non-standard residue; d: D form. NFurfurylGly = O=C(O)CNCc1ccco1; Gly(N(CH2)3NH2) = NCCCNCC(=O)O; Nphe = O=C(O)CNCc1ccccc1 Some results are limits rather than exact numbers.

With `NCCCN(CC(=O)N(CC(=O)N(CC(N)=O)Cc1ccco1)Cc1ccccc1)C(=O)CN(Cc1ccccc1)C(=O)CNCc1ccccc1` (H-[Nphe][Nphe][Gly(N(CH2)3NH2)][Nphe][NFurfurylGly]-NH2), the MIC (in general, the least concentration at which growth counts as inhibited) in data set [1] was above 200 µg/mL.
For the compound `CCCCCCCCCCCCCNCC(=O)N(CCCCN)CC(=O)N(CC(N)=O)Cc1ccco1`, the “Selectivity Index” value in [2] was 11; in [4], 9; in data set [13] it was 8; in [18] it was 6. Further, the IC50 – broadly, the concentration that gives 50% inhibition – in data set [3] was 3.9 µg/mL (≈ 7.47 µM); in [5], 4 µg/mL (≈ 7.67 µM); in data set [6], 10.7 µg/mL (≈ 20.5 µM); in data set [14], 12.2 µg/mL (≈ 23.4 µM); in [1], 0.68 µg/mL (≈ 1.3 µM); in data set [20], 6.9 µg/mL (≈ 13.2 µM). The minimal inhibitory concentration (MIC) came out at 6.3 µg/mL (≈ 12.1 µM) in [3] (Cryptococcus deneoformans); 25 µg/mL (≈ 47.9 µM) in data set [5] (Cryptococcus deneoformans); 12.5 µg/mL (≈ 24 µM) in data set [6]; 25 µg/mL (≈ 47.9 µM) in [14]; 6.3 µg/mL (≈ 12.1 µM) in data set [1]; 25 µg/mL (≈ 47.9 µM) in data set [20] (Cryptococcus deneoformans). In addition, the IC50 at 48 h is 36.3 µg/mL (≈ 69.6 µM) in [7], 43.6 to 56.2 µg/mL (≈ 83.6 to 108 µM) in data set [15] and 48.6 to 50.3 µg/mL (≈ 93.1 to 96.4 µM) in data set [17]. Moreover, the Activity result in [8], in data set [9], in data set [12] and in [16] was “Non-Toxic” throughout. Also, the outcome in [10] was Active. In addition, the HC10 in data set [11] is 68.7 µg/mL. Also, in data set [19], the Stability result is recorded as “Stable”.
